TNAP inh no acc: blocks human TNAP activity with no phosphate acceptor present; P05186; purified TNAP, CDP-star luminescence, 30 min; inhibition, % at 20 µM; 0.26% of 200,000 active; AID 1012;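 active = tissue-nonspecific alkaline phosphatase inhibition above about 50% at 20 µM in the single-dose screen, limit read from the data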
Target sequence (P05186 whole entry, looked up): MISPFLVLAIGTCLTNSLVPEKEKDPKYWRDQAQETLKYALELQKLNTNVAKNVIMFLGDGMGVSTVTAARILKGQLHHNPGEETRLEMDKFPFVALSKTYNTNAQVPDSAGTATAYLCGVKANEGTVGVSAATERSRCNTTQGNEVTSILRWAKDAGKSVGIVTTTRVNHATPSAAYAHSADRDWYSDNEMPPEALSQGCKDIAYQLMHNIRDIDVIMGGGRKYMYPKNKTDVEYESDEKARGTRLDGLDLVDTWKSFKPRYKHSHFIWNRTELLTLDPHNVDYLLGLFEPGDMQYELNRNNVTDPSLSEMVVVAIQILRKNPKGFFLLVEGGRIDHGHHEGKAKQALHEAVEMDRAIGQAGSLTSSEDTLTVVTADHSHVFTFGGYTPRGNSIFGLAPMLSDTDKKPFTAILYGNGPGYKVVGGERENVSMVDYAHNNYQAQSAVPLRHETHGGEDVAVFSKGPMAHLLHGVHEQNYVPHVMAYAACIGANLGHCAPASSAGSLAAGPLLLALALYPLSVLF
PTEN del growth: suppresses growth of cells with PTEN deletion | 1.2% of 140,000 active | HCT116 PTEN-null viability, CellTiter-Glo, 60 h; active compounds read low | AID 827 | viability, % at 10 µM;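 active = viability at or below a set limit, 4 SD under the median of all tested compounds, cut at about 3.7% in these data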;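 note: PTEN knockout HCT116 line with beta catenin targeted HCT116 as companion control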
TNAP inh hiacc: TNAP (human) inhibition, high acceptor; purified TNAP, CDP-star luminescence, 1 M DEA; AID 1135; inhibition, % at 20 µM; 0.03% of 200,000 active; P05186;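 active = over 50% inhibition of tissue-nonspecific alkaline phosphatase at 20 µM in the single-dose screen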
TNAP act hiacc: TNAP (human) activation, high acceptor | 200,000 tested, under 10 active | AID 1136 | activation factor at 20 µM | purified TNAP, CDP-star luminescence, 1 M DEA, 30 min; active compounds read high; 0 = EDTA background, 1 = DMSO-only activity;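 active = activation factor at least 2 at 20 µM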
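Dosing: 20 µM single point. System: human TNAP. Amount: TNAP 1/800 final. Incubation: 30 min, room temperature. Read-out: TNAP activation factor scaled between EDTA and DMSO control wells. Signal: luminescence from CDP-star hydrolysis. Medium: 1 M DEA, pH 9.8, Mg2+, Zn2+. Control set: EDTA negative control, DMSO positive control.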
Lmaj promast: reduces viability of Leishmania major promastigotes; resazurin fluorescence viability; inhibition, % at 10 µM; 9% of 200,000 active; AID 1063; in the data active = inhibition above about 50%;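 note: promastigotes grown with compound for 44 hours at 28 °C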
bCat KO growth: beta-catenin-lacking colon tumor cell growth suppression; AID 818; 1.5% of 140,000 active; viability, % at 10 µM; HCT116 beta-catenin knockout viability, CellTiter-Glo, 60 h; active compounds read low;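 active = viability at or under a set limit, the compound median less 4 SD, cut at about 6% in these data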
A number is an active result; - = inactive; . = no result given. Shown are actives, neighbours in structure and some others; about 9.6% of the full set was active somewhere.

SMILES	TNAP inh no acc	PTEN del growth	TNAP inh hiacc	TNAP act hiacc	Lmaj promast	bCat KO growth
CCOCCCNC(=O)C(c1ccc(C)cc1)N(Cc1cccs1)C(=O)c1ccccc1O (stereo unspecified)	-	.	-	-	-	.
COc1cccc(CNC(=O)CN2CCC(c3nc4ccc(C)cc4[nH]3)CC2)c1	-	.	-	-	-	.
CCC(c1nnnn1CCc1ccccc1)N1CCN(c2ccc(OC)cc2)CC1 (stereo unspecified)	-	-	-	-	96	-
CNC(=S)N(Cc1cccs1)Cc1cc2cc(OC)c(OC)cc2[nH]c1=O	-	-	-	-	62	-
COc1ccc(C(=O)NCc2ccc3c(c2)OCO3)cc1S(=O)(=O)NCc1ccc(Cl)cc1	-	-	-	-	61	-
Cc1cc(S(=O)(=O)N2CCN(Cc3ccc4c(c3)OCO4)CC2)cc(C)c1N1CCCC1=O	-	-	-	-	-	-
Cc1cccc(C(=O)NCCc2ccc(S(N)(=O)=O)cc2)c1[N+](=O)[O-]	-	-	-	-	87.4	-
COc1cc(OC)c(C(=O)NNC(=S)NC2CCCCC2)cc1OC	-	-	-	-	51	-
N#Cc1ccc(COn2nnc3ccccc32)cc1	-	.	-	-	-	.
C=CCNC(=O)/C(C#N)=C/c1c(C)nn(-c2ccccc2)c1Cl	-	-	-	-	99	-
Cc1cc(CSc2ccccc2)ccc1NC(=O)c1ccc(CN2CCOCC2)cc1	-	-	-	-	63	-
O=C(Nc1cccc(Cl)c1)Nc1nnc(CSCCOc2ccc(Cl)cc2)s1	-	-	-	-	-	4.2
OCC1(Cc2ccccc2)CCN(CCCC2CCCC2)CC1	-	.	-	-	96	.
CCOC(=O)c1ccc(NC(=O)c2ccc(CN3CCOCC3)cc2)cc1	-	-	-	-	84	-
CCOc1cccc(C(=O)NC(=S)Nc2cccnc2)c1	-	-	-	-	-	-
Cc1ccc(Cl)cc1NC(=O)CCC(=O)Nc1cc(Cl)ccc1C	-	-	-	-	-	-
Cc1ccccc1OCCOCCN1CCCCCC1	-	.	-	-	98.6	.
C=CCc1cc(C)ccc1OCCn1ccnc1	-	-	-	-	-	-
Cc1ccc(C)c(N2CCN(C(=O)c3ccc(CS(=O)(=O)c4ccccc4C)o3)CC2)c1	-	-	-	-	-	-
CCOC(=O)C1=C(C)N=c2s/c(=C\c3ccc(OC(C)=O)c(OCC)c3)c(=O)n2C1/C=C/c1ccccc1 (stereo unspecified)	-	-	-	-	-	-
O=C(/C=C/c1ccc2c(c1)OCO2)Nc1cc(S(=O)(=O)N2CCOCC2)ccc1N1CCOCC1	-	-	-	-	63.8	-
COc1cc(Cl)c(C)cc1NC(=O)c1cccc(OC)c1OC	-	.	-	-	-	.
O=Cc1cccn1-c1sc2c(c1C(=O)O)CCCC2	-	-	-	-	-	-
CC(=O)NCCOc1nc(N(C)C)nc(N2CCCCC2)n1	-	.	-	-	-	.
Cc1cccc(N(CC(O)CON=C2c3ccccc3-c3ccccc32)S(C)(=O)=O)c1 (stereo unspecified)	-	-	-	-	56	-
SMILES	TNAP inh no acc	PTEN del growth	TNAP inh hiacc	TNAP act hiacc	Lmaj promast	bCat KO growth
COc1ccccc1/C=C/C(=O)NCc1cccnc1	-	.	-	-	-	.
O=C(N/N=C/c1ccc([N+](=O)[O-])s1)c1ccncc1	-	2.5	-	-	100	2.5
COc1ccc(CN2CCCC(C(=O)c3ccc(Cl)cc3)C2)cc1Cn1cccn1 (stereo unspecified)	-	.	-	-	96	.
CSc1nnc2c(n1)OC1(Nc3ccccc3-2)C(=O)Nc2ccccc21 (stereo unspecified)	-	.	-	-	-	.
O=C(COC(=O)Cn1cnc2ccccc21)Nc1cccc(S(=O)(=O)N2CCOCC2)c1	-	.	-	-	-	.
COc1cc(CN2CCC(N3CCC(C(=O)N4CCCC4)CC3)CC2)cc2c1OCO2	-	.	-	-	-	.
CNCCCOc1ccc(Cl)cc1C(C)(C)C	-	.	-	-	99.3	.
CCOc1cc(CNCCO)cc(Br)c1OCc1ccccc1	-	.	-	-	75	.
COc1cc(C)c(NC(=S)Nc2ccc(Cl)c(Cl)c2)cc1OC	-	-	-	-	-	-
N#Cc1ccccc1Oc1ccccc1C=O	-	.	-	-	57	.
COc1ccc(OC)c(C2C(C(=O)Nc3nc4ccccc4s3)=C(C)NC3=C2C(=O)CCC3)c1 (stereo unspecified)	-	-	-	-	98	-
COc1cccc(NC(=S)NCCc2ccccn2)c1	-	.	-	-	-	.
O=[N+]([O-])c1cccc(-n2nnnc2CN2CCCC2)c1	-	.	-	-	-	.
Cc1sc(NC(=O)CCl)c(C(=O)c2ccccc2)c1C	-	-	-	-	101	-
Cc1ccc(Nc2nc3ccccc3c(=O)s2)cc1C	-	-	-	-	-	-
Cc1[nH]c2ccccc2c1C(c1ccccn1)N1CCCC1 (stereo unspecified)	-	.	-	-	-	.
COc1ccc(C(NC(=O)N2CC(C)OC(C)C2)C(Cl)(Cl)Cl)cc1F (stereo unspecified)	-	-	-	-	-	-
CCC(=O)NC1CCN(C(=S)NC)CC1	-	.	-	-	-	.
CCN(CC)S(=O)(=O)c1cccc(NC(=O)/C=C/c2ccc([N+](=O)[O-])cc2)c1	-	-	-	-	-	-
CCOc1ccc2c(c1)-c1c(ssc1=S)C(C)(C)N2C(=O)CSC1=NCCS1	-	-	-	-	96	-
CCCCC(=O)Nc1ccc(S(=O)(=O)Nc2nccc(C)n2)cc1	-	.	-	-	-	.
Cn1cc(CN2CCN(Cc3ccc4c(c3)OCO4)CC2)c(-c2ccccc2F)n1	-	.	-	-	60	.
CCCCc1nc2ccccc2c(=O)n1NC(=O)c1c(O)c2c(n(CC(C)C)c1=O)CCCC2	-	-	-	-	-	-
CCCCCCCCOC(=O)CCc1c(C)[nH]c(=S)[nH]c1=O	-	-	-	-	-	-
CC(CCc1ccccc1)NC(=O)C(Cc1ccccc1)NS(=O)(=O)c1cccs1 (stereo unspecified)	-	-	-	-	89	-
COc1cccc(N(CC(=O)NCC2CCCO2)C(=O)CCC(=O)Nc2nccs2)c1 (stereo unspecified)	-	.	-	-	-	.
CC1CCN(S(=O)(=O)c2cc(C(=O)N3CCN(c4ncccn4)CC3)ccc2Br)CC1	-	-	-	-	85	-
Oc1c(CN2CCCCC2)cc(Br)c2cccnc12	-	1.4	-	-	100.5	1.7
COc1ccc(C2CC(=O)C3=C(C2)Nc2ncnn2C3c2ccccc2C)cc1 (stereo unspecified)	-	-	-	-	100	-
c1ccc(N2CCN(c3nc(NCc4ccco4)c4ccccc4n3)CC2)cc1	-	3.1	-	-	98	2.4

Screens: PubChem, several laboratories
